Assay results: ChEMBL document CHEMBL1156877, “Discovery of 6-benzyloxyquinolines as c-Met selective kinase inhibitors” (Bioorg Med Chem Lett, 2010)

Assays:
[1] = target: Leukocyte tyrosine kinase receptor (Homo sapiens, UniProt P29376); assay: Inhibition of recombinant LTK by TR-FRET assay
In short: (§1)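 Recombinant tyrosine kinase incubated with test compound and substrate peptide/ATP for 90 min at 30 °C; enzyme amount, ATP level, substrate and cation vary by kinase. Reaction stopped, then TR-FRET reagent with europium-labelled anti-phospho-substrate antibody added for 5 min at room temperature; substrate phosphorylation read as time-resolved fluorescence.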

[2] = target: Insulin-like growth factor 1 receptor (Homo sapiens, UniProt P08069); assay: Inhibition of recombinant IGF1R by TR-FRET assay; in short: as §1
NCI-H460 = assay: Cytotoxicity against human NCI-H460 cells after 96 hrs by WST8 assay; conditions: NCI-H460, 96 h
[3] = target: Mast/stem cell growth factor receptor Kit (Homo sapiens, UniProt P10721); assay: Inhibition of recombinant Kit by TR-FRET assay; in short: as §1
Aurora kinase A = target: T1, Aurora kinase A (Homo sapiens, UniProt O14965); assay: Inhibition of recombinant Aurora A by IMAP assay
T1 sequence (O14965 whole entry): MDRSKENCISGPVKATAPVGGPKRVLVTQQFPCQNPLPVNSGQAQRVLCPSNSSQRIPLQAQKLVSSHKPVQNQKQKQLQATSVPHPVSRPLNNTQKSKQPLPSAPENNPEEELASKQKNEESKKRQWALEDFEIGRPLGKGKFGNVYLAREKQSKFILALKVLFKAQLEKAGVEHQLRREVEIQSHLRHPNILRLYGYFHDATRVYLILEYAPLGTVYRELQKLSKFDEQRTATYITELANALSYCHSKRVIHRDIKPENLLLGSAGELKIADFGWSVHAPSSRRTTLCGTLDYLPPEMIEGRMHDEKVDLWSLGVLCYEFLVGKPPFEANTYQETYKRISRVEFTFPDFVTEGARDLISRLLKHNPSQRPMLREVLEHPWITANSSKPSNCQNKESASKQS
In short: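 Recombinant enzyme mixed with test compound and substrate peptide/ATP solution, incubated 90 min at 30 °C; enzyme quantity, ATP, substrate and cation set per kinase. IMAP reagent then added for 5 min at room temperature, and peptide phosphorylation quantified by fluorescence polarization.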

[4] = target: T2, Tyrosine-protein kinase receptor UFO (Homo sapiens, UniProt P30530); assay: Inhibition of recombinant AXL by TR-FRET assay; in short: as §1
T2 sequence (P30530 whole entry): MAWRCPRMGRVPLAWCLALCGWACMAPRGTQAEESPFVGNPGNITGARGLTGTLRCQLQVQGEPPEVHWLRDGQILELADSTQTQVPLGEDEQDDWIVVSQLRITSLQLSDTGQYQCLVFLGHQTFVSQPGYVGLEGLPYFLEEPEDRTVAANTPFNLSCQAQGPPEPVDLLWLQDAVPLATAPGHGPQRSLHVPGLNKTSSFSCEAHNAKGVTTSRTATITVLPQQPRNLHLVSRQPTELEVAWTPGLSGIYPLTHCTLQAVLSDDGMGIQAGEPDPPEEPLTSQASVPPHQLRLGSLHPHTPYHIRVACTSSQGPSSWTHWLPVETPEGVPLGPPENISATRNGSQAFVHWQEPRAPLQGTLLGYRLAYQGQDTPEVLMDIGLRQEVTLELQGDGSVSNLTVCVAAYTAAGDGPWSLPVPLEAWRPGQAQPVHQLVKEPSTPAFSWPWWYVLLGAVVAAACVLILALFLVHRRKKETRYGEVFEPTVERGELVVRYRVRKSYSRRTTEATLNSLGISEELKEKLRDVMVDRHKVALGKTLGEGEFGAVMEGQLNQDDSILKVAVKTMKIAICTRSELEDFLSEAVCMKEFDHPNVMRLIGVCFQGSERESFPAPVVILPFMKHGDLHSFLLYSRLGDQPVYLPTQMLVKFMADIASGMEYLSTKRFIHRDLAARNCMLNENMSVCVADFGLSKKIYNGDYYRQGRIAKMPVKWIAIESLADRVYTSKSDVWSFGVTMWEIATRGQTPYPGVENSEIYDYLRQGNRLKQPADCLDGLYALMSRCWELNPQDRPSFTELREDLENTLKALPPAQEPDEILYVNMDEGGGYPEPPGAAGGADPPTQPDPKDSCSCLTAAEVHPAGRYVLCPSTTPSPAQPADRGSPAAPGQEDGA

COLO 205 = assay: Cytotoxicity against human COLO205 cells after 96 hrs by WST8 assay; conditions: COLO 205, 96 h
PC-3 = assay: Cytotoxicity against human PC3 cells after 96 hrs by WST8 assay; conditions: PC-3, 96 h
DU-145 = assay: Cytotoxicity against human DU145 cells after 96 hrs by WST8 assay; conditions: DU-145, 96 h
BXPC-3 = assay: Cytotoxicity against human BxPC3 cells after 96 hrs by WST8 assay; conditions: BXPC-3, 96 h
[5] = target: Protein-tyrosine kinase 6 (Homo sapiens, UniProt Q13882); assay: Inhibition of recombinant BRK by TR-FRET assay; in short: as §1
MKN-45 = assay: Cytotoxicity against human MKN45 cells after 96 hrs by WST8 assay; assay type: functional, cell-based; conditions: MKN-45, 96 h
In short: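 Tumour cells exposed to a range of compound concentrations for 96 h; cytotoxicity read with WST-8 cell counting kit.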

Chain of Protein-tyrosine kinase 6 (Q13882 whole entry): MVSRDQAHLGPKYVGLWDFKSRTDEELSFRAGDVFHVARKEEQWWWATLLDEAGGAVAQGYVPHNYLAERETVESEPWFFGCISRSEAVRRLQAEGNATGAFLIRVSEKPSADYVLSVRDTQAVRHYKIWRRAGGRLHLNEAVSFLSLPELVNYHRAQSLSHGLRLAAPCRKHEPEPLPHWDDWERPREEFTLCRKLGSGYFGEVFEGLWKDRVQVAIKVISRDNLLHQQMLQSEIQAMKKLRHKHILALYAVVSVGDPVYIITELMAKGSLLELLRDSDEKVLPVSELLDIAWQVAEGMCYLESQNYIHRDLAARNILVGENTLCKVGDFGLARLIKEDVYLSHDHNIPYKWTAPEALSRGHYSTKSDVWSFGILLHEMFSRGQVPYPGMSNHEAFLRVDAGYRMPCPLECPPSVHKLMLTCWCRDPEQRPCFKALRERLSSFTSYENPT
Chain of Mast/stem cell growth factor receptor Kit (P10721 whole entry): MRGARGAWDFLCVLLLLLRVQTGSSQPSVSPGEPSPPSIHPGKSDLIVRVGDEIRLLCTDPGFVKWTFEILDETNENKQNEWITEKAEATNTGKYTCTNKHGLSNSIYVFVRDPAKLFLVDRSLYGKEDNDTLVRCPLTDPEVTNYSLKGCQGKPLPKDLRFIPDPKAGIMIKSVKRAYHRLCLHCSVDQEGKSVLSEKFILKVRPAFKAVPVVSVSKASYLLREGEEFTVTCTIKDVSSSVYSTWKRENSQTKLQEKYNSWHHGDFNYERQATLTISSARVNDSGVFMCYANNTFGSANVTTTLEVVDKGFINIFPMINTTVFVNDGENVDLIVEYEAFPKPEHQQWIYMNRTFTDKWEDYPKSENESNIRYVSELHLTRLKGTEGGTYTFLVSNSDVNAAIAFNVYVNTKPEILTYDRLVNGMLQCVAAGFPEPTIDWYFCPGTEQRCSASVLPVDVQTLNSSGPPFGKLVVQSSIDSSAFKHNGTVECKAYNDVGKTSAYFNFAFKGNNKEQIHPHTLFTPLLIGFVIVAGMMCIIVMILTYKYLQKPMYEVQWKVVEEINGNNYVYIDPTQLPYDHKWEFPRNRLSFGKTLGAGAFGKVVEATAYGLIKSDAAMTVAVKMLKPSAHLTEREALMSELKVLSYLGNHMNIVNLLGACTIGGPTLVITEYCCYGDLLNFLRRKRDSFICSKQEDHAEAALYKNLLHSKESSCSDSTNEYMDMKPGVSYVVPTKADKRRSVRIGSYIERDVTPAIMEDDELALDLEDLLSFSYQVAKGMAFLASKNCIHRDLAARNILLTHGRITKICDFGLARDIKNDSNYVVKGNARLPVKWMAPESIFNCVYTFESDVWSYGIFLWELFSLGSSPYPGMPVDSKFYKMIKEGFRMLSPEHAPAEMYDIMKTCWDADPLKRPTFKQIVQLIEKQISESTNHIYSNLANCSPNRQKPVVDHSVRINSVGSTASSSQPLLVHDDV
Chain of Insulin-like growth factor 1 receptor (P08069 31-736 limits assumed): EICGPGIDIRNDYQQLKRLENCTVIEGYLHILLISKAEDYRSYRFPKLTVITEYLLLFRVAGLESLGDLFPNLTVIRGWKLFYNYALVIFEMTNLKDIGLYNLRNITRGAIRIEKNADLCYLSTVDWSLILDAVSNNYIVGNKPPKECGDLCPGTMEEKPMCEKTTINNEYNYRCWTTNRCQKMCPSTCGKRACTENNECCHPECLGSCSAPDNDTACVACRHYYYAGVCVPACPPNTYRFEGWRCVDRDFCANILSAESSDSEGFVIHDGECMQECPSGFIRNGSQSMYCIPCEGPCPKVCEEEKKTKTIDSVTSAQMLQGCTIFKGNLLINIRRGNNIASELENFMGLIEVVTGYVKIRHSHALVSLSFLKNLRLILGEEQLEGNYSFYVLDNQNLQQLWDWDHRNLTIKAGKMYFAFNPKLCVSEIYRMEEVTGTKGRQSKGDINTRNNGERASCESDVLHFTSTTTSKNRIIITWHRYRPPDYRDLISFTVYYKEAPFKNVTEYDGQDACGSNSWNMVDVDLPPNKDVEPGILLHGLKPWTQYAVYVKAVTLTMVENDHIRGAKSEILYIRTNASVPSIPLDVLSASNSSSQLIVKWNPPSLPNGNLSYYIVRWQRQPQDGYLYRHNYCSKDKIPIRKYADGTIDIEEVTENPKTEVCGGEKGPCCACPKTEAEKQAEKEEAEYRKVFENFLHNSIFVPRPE
Chain of Insulin-like growth factor 1 receptor (P08069 741-1367 limits assumed): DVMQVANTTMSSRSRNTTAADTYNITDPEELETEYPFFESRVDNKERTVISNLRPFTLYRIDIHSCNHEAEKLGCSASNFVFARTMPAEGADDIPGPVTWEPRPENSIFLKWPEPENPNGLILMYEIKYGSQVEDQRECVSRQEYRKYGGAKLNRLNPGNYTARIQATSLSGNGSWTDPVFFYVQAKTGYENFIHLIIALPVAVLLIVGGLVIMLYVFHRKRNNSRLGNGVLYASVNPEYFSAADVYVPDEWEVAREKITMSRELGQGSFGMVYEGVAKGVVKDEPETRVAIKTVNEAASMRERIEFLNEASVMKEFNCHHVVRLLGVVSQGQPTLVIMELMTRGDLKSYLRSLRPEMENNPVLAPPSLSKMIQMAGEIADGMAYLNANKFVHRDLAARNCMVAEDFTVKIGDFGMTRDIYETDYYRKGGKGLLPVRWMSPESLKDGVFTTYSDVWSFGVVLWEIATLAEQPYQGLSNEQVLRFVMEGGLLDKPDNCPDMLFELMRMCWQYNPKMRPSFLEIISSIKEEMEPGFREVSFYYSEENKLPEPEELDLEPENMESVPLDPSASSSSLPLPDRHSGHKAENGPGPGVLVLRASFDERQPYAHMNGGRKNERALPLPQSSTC
Chain of Leukocyte tyrosine kinase receptor (P29376 whole entry): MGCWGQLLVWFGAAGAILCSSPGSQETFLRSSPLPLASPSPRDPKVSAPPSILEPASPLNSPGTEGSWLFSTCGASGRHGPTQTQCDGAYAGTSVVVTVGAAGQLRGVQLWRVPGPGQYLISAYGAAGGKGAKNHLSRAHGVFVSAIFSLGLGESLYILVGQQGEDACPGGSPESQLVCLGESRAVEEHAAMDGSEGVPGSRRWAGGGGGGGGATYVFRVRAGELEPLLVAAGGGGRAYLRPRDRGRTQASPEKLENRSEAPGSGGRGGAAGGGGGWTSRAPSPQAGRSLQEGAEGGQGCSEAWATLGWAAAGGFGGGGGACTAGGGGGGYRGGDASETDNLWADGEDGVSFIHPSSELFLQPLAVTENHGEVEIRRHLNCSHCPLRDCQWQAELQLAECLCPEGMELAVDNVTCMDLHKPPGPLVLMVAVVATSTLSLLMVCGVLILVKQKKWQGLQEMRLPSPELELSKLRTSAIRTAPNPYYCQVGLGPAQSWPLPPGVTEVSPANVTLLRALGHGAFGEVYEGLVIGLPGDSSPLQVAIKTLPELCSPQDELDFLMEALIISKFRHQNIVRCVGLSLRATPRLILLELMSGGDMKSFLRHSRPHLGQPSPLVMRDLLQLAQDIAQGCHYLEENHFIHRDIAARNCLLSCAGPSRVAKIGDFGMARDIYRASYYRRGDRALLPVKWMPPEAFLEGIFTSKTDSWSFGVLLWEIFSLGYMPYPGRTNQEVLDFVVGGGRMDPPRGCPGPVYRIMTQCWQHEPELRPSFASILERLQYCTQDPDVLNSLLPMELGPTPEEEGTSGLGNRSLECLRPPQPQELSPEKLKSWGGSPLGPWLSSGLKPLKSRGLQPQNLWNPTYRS

- IC50 [1]: 10 µM
- IC50 [2]: 27 µM
- IC50 [3]: 41 µM
- IC50 (Aurora kinase A): 22 µM
- IC50 [4]: 0.43 µM
- IC50 [5]: > 50 µM
SMILES: C[C@@H](Oc1ccc2ncc(C3CC3C(N)=O)cc2c1)c1c(Cl)ccc(F)c1Cl (some centres not stated)
- IC50 (NCI-H460): > 1 µM
- IC50 (COLO 205): > 1 µM
- IC50 (PC-3): > 1 µM
- IC50 (DU-145): > 1 µM
- IC50 (BXPC-3): > 1 µM
- IC50 (MKN-45): 0.093 µM
